This is a sample that favours compounds with a hit; in the whole collection about 2.9% have one here.
DENV2 CPE: DENV2-induced cell death inhibition; CPE inhibition, % at 9.99 µM; hit rate 1.7% among 350,000; DENV2-infected cells, cytopathic effect rescue, plate reader; AID 651640; in the data active means CPE inhibition above about 20%, passing the limit was not always enough; tested in BHK-21 cells;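 further: 0% = median of neutral control wells and 100% = median of positive control wells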
E-selectin induc: induces E-selectin expression in human endothelial cells | HUVEC E-selectin immunofluorescence imaging; normalized: neutral wells 0, TNF-alpha wells 100 | activation, % at 7.58 µM | hit rate 0.37% among 260,000 | AID 686992;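 active means mean E-selectin-positive cell signal at least 10% of the positive control, reached in at least 60% of replicates, without over 20% cell loss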
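System: HUVEC, human umbilical vein endothelial cells; quantity: 3,000 cells/well; buffer or medium: EGM-2 medium, gelatin-coated wells; dosing: single-point compound dose; detection: immunofluorescence imaging; evaluation: % PE-positive cells; benchmarks: TNF-alpha, DMSO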
SIRT5 block: blocks human SIRT5 desuccinylation of peptide; Q9NXA8; Purified SirT5, succinyl-peptide AMC, trypsin-coupled fluorescence; inhibition, % at 15 µM; hit rate 1.1% among 330,000; AID 652115; in the data active means inhibition above about 15%
Target sequence (Q9NXA8 whole entry, looked up): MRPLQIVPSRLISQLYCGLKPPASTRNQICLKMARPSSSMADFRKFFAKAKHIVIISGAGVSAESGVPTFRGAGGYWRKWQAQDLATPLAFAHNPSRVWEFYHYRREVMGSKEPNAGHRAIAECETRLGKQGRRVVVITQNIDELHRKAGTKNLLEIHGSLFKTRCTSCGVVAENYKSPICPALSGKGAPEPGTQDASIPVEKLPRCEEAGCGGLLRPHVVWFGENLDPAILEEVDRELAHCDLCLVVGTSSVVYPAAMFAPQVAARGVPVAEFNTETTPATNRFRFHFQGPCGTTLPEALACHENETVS
* = called active by the depositor; u = inconclusive; x = no result given; ! = not confirmed by another sample.

SMILES	DENV2 CPE	E-selectin induc	SIRT5 block
CCc1c(O)nc(SCc2ccccc2)n(C(C)CC)c1=O (stereo not drawn)	-3	x	-7
COCCCNC(=O)CSc1nc2c(sc(=S)n2-c2cc(Cl)ccc2OC)c(=O)[nH]1	-2	46*	-1
Cc1ccc(-c2cc(C(=O)N3CCN(c4ccccc4O)CC3)c3ccccc3n2)o1	-9	3	-2
C[C@@H]1CN([C@@H](C)CO)C(=O)Cc2cc(NS(=O)(=O)c3ccc(F)cc3)ccc2O[C@H]1CN(C)Cc1ccc(C(F)(F)F)cc1	-4	0	36*
CCOC(=O)[C@]12CCCC=C1N(CCC1=CCCCC1)C(=O)[C@H](CC(=O)NCCC(C)C)C2	4	u	-7
O=C(COC(=O)c1ccc2ncsc2c1)NCc1ccc(Cl)cc1	0	x	-2
Cc1ccc(S(=O)(=O)N(C)C[C@@H]2Oc3cc(-c4cccc(F)c4)ccc3S(=O)(=O)N([C@@H](C)CO)C[C@@H]2C)cc1	24	0	-3
Cc1cc(N2CCOCC2)n2nc(C)c(-c3ccc(Cl)cc3)c2n1	-1	0	-11
C[C@@H]1CN([C@@H](C)CO)C(=O)c2cc(NS(=O)(=O)c3ccc(Cl)cc3)ccc2O[C@@H]1CN(C)Cc1ccc(C(=O)O)cc1	13	0	1
C=CCOc1cccc(C(=O)N2CCCC(Nc3ccc(F)cc3)C2)c1 (stereo not drawn)	u	0	-2
C[C@H](CO)N1C[C@H](C)[C@@H](CN(C)Cc2ccncc2)Oc2ccc(NS(C)(=O)=O)cc2CC1=O	x	-4	5
CC(C)NC(=O)N1CC[C@@H]2[C@H]1c1cc(Br)ccc1N(C)[C@@H]2CO	108*	2	2
O=C(c1cc([N+](=O)[O-])ccc1N1CCCC1)N1CCCC1	0	6	16*
CCN(c1ccccc1)S(=O)(=O)c1ccc(OC)c(NC(=O)C2CCC2)c1	68*	x	-2
CCCC(C)C(=O)Nc1nc(C)c(-c2csc(Nc3ccc(Cl)cc3)n2)s1 (stereo not drawn)	-10	0	31*
CN(C)/C=N/c1c(C#N)cnn1-c1ncnc2sc(-c3ccccc3)cc12	x	x	-6
Fc1ccc(N=C2NN=C(c3cc(F)ccc3F)CS2)cc1	-17	1	6
COc1ccc(S(=O)(=O)N2CCN(C(=O)C3CC(=O)N(c4ccccc4F)C3)CC2)cc1OC (stereo not drawn)	3	x	0
C[C@@H]1CN([C@@H](C)CO)C(=O)c2cccc(NC(=O)Nc3ccccc3)c2O[C@@H]1CN(C)Cc1ccc(C(F)(F)F)cc1	-2	x	103*
C/C=C/c1ccc(C2[C@H]3CNC[C@@H]2N3C(=O)NCCC)cc1 (stereo partly drawn)	25*!	0	-4
CCCNC(=O)[C@@H]1[C@@H](CO)[C@@H]2Cn3c(ccc(-c4ccccc4)c3=O)[C@@H]2N1C(=O)C1CC1	8	0	-13
Cc1cccc(CS(=O)(=O)Cc2ccc(C(=O)NC3CCCCC3)o2)c1	-2	0	-6
O=C(NCCO)c1ccc2c3n(nc2c1)-c1ccccc1CO3	69*	0	x
O=C(N/N=C/c1cccn1-c1ccccc1)c1ccncc1	x	x	3
C[C@H](NC(=O)c1ccc(Cl)cc1)C(=O)OCn1nnc2ccccc2c1=O	-2	x	5
SMILES	DENV2 CPE	E-selectin induc	SIRT5 block
NS(=O)(=O)Oc1ccccc1	52*	0	0
Cc1noc(C)c1S(=O)(=O)Nc1ccc2c(c1)C(=O)N([C@H](C)CO)C[C@H](C)[C@H](CN(C)Cc1ccc(C(F)(F)F)cc1)OCCCC[C@@H](C)O2	-1	0	5
O=C(N[C@H]1CC1c1ccccc1)c1ccc([N+](=O)[O-])cc1 (stereo partly drawn)	-4	1	-3
O=C(Nc1cccc(F)c1)N1CC(=O)N2[C@@H](CO)[C@@H](c3ccc(C#CCC4CCCC4)cc3)[C@@H]2C1	-3	-1	4
O=C([C@H]1[C@H](CO)[C@H]2Cn3c(cccc3=O)[C@@H]1N2Cc1cccc(Cl)c1)N1CCCCC1	34*	0	-2
CN(CCC1CCCCO1)C(=O)CCc1nnc(Cc2c[nH]c3ccccc23)o1 (stereo not drawn)	-1	0	-3
COc1ccccc1C(=O)NCC(c1ccco1)N1CCc2ccccc21 (stereo not drawn)	0	3	-1
CC1c2[nH]c3ccccc3c2C[C@H]2C(=O)N(CCO)CC(=O)N12 (stereo partly drawn)	0	0	-3
O=C(/C=C/c1ccccn1)c1cc(Br)ccc1O	-3	0	-7
O=C(O/N=C1\C(=O)N(c2ccccc2)c2ccccc21)C1CC1	-2	x	-2
COc1ccc(C(=O)NC(=O)Nc2cc(C)ccn2)cc1	-1	x	1
CO[C@H]1CN(C)C(=O)c2ccc(NC(=O)c3cnccn3)cc2OC[C@H](C)N(C)C[C@H]1C	x	1	x
CC1(C)CC(=O)C=C(c2ccc(COC(=O)C(c3ccccc3)c3ccccc3)cc2)C1=O	54*	0	-5
Cc1noc(C)c1S(=O)(=O)Nc1ccc2c(c1)C(=O)N([C@H](C)CO)C[C@H](C)[C@@H](CN(C)Cc1ccc(C(F)(F)F)cc1)OCCCC[C@@H](C)O2	11	0	13
CCN(CC(=O)Nc1ccc(NC(C)=O)cc1)C(=O)/C=C/c1ccc2c(c1)OCO2	-3	0	10
O=C(NC(=S)Nc1cccc2cc(O)ccc12)c1ccco1	44*	12	1
COc1cc2nc(N3CCN(C(=O)[C@H]4COc5ccccc5O4)CC3)nc(N)c2cc1OC	-3	0	-16
Cc1noc(C)c1S(=O)(=O)Nc1ccc2c(c1)C(=O)N([C@@H](C)CO)C[C@@H](C)[C@H](CN(C)S(=O)(=O)c1ccc(Cl)cc1)OCCCC[C@@H](C)O2	-2	x	14
C[C@@H]1CN([C@H](C)CO)C(=O)Cc2cc(NS(=O)(=O)c3cccs3)ccc2O[C@H]1CN(C)S(=O)(=O)c1ccc(F)cc1	24*	0	-6
O=C(NCC1CCCO1)c1cccc(Oc2ccc([N+](=O)[O-])cc2Cl)c1 (stereo not drawn)	1	-1	-1
COc1ccc(S(=O)(=O)N(C)C[C@@H]2Oc3c(NC(=O)c4ccncc4)cccc3C(=O)N([C@@H](C)CO)C[C@H]2C)cc1	-5	-9	17*
CCOc1ccc(C(=S)N2CCCC2)cc1OC	5	1	-1
C[C@H]1CN([C@@H](C)CO)C(=O)c2cc(NS(=O)(=O)c3ccccc3)ccc2O[C@H]1CN(C)S(=O)(=O)c1ccc(Cl)cc1	x	0	x
CC(C)CC#Cc1cnc2c(c1)C(=O)N([C@H](C)CO)C[C@@H](C)[C@H](CN(C)Cc1cncnc1)O2	8	0	-1
C[C@H](CO)N1C[C@H](C)[C@@H](CN(C)Cc2ccc(C(F)(F)F)cc2)Oc2c(NC(=O)Nc3ccc(F)cc3)cccc2C1=O	69*	0	0
Cc1cc(OCC(=O)N2CCOCC2)ccc1NC(=O)c1ccccc1C	2	1	-3
O=C(C[C@H]1C[C@H]2c3cc(NC(=O)Nc4ccccc4F)ccc3O[C@H]2[C@H](CO)O1)NC1CCCCC1	3	1	2
